Source: PubChem
A selection: hits, their analogues and other compounds. The true share with any hit is near 7.2%.
PostGolgi yeast: growth inhibition of a yeast mutant, post-Golgi transport screen. AID 739. 98,000 compounds, 0.9% hits. post-Golgi transport phenotypic cell assay. inhibition, % at 10 µM;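 further: yeast cells grown in 1536-well plates; yeast grown about 18 h at 30C before absorbance read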
Ecoli WT expand: blocks growth of wild type E. coli BW25113 | OD600 absorbance | growth inhibition, % at 100 µM | 98,000 compounds, 0.15% hits | AID 710;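 active means growth inhibition above about 50% at one test dose, limit read from the data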;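 further: growth measured after 20 h incubation at 37 °C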
tolC growth inh: blocks growth of E. coli BW25113 tolC mutant; OD615; growth inhibition, % at 10 µM (by protocol); 65,000 compounds, 2.2% hits;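 active means growth inhibition at or above a cutoff equal to the mean over every tested compound plus 3 SD, cut at about 60% in these data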;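 further: growth measured after 20 h incubation at 37 °C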
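signal = optical density read at 615 nm | test system = E. coli ΔtolC::kan strain BW25113 | timing = 20 h compound exposure of bacteria at 37 °C | buffer or medium = LB medium plus 50 µg/mL kanamycin | compound dosing = 10 µM final, single dose | evaluation = % inhibition of E. coli growth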
PLAP act: activators of human placental alkaline phosphatase; purified PLAP enzyme, luminescent substrate read-out; hits give high values; activation fold at 20 µM; 96,000 compounds, 1.2% hits; AID 696; in the data active means activation fold above about 2
Target sequence (P05187 whole entry, looked up): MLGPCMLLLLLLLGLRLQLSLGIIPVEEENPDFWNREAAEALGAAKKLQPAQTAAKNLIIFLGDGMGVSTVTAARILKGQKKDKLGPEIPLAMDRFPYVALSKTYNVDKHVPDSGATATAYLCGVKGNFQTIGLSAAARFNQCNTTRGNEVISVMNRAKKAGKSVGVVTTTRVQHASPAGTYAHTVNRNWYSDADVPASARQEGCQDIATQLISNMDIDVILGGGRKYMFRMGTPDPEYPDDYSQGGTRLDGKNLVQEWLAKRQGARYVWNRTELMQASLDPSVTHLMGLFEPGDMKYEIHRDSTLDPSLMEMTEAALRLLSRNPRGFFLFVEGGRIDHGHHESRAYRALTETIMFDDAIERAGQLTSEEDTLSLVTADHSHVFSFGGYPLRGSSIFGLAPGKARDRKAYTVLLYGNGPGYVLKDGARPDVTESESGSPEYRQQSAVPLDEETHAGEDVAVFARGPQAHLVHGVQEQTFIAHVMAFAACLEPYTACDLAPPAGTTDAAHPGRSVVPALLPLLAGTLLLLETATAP
PostGolgi ctrl: inhibits growth of the yeast control strain; efflux-deficient yeast background strain, growth absorbance A615, 16 h; inhibition, % at 10 µM; 98,000 compounds, 5% hits; AID 738
Active calls of the source: *; · = no result shown. Unless noted, no stated cut-off is given here; in the data, active means inhibition above about 30%; inactive means the rest.

SMILES	PostGolgi yeast	Ecoli WT expand	tolC growth inh	PLAP act	PostGolgi ctrl
O=C1CN(C(=O)c2ccc(Br)o2)C(c2ccccc2)c2cc(Cl)ccc2N1 (centres undefined)	-14.7	-6.0	85.2*	1.6	25.6
CCCCNC(=O)c1onc(CSc2ccc(F)c(F)c2)c1C(=O)O	3.1	-13.0	·	1.3	8.5
Cc1sc2ncn(C(C)C(=O)OC3CCCCC3)c(=O)c2c1C (centres undefined)	1.0	3.0	·	1.4	23.9
O=C(Nc1ccc(Cl)c(Cl)c1)C1=Cc2ccccc2OC1	8.9	-4.0	·	0.8	42.3*
COC(=O)NCC1(C)CC(NC(=O)OC)CC(C)(C)C1 (centres undefined)	-4.9	-5.0	-6.8	1.1	1.1
O=C(Nc1ccc(F)cc1)N(CCCN1CCOCC1)Cc1cc2cc3c(cc2[nH]c1=O)OCCO3	1.8	-1.0	8.2	1.7	39.5*
COc1ccc(NC(=O)N2CCN(c3cccc(C(F)(F)F)c3)CC2)cc1	1.3	-4.0	-1.7	0.9	1.7
COc1ccc(-c2[nH]ncc2/C=C(/C#N)C(=O)NC2CCCCCC2)cc1	10.1	-1.0	·	1.1	50.2*
S=C(c1ccc(-c2ccccc2Cl)o1)N1CCOCC1	5.9	5.0	36.8	1	10.8
O=C(c1n[nH]c(=O)c2ccccc12)N1CCN(c2ccccc2)CC1	7.0	9.0	-9.7	1	0.5
CCOC(=O)Cc1csc(NC(=O)CSc2ncnc3c2cnn3-c2ccccc2Cl)n1	-6.9	-12.0	50.7	1.5	4.6
Clc1cccc(Cl)c1Cn1c(-c2cccnc2Cl)nc2ccccc21	9.6	4.0	·	1.1	50.3*
Cc1ccc(C(C)NC(=O)c2cc(C)oc2C)cc1 (centres undefined)	1.6	3.0	8.4	1	32.8*
Cc1cccn2c(=O)c3cc(C(=O)N4CCc5ccccc5C4)n(C)c3nc12	·	·	11.0	·	·
Cc1nn(Cc2ccc(Cl)c(Cl)c2)c(C)c1NC(=O)c1noc2c1CCCCC2	-9.0	-8.0	-16.1	0.9	1.1
O=C(CSc1nc2ccccc2[nH]1)N1CCN(S(=O)(=O)c2ccc(Cl)cc2)CC1	-6.2	4.0	·	2*	-3.0
N#C/C(=C(/O)CN1C(=O)c2ccccc2C1=O)c1nc2ccccc2[nH]1	-3.1	-10.0	-6.3	2.1*	-7.1
O=C(CSc1c[nH]c2ccccc12)N1CCCc2ccccc21	5.1	4.0	·	1.3	31.4*
N#CC(C#N)=c1ccc2c(c1)N1C3=C(CCCC3)CC3CCCCC31N=2 (centres undefined)	43.9*	-34.0	82.5*	0.7	50.3*
Cc1cc(C)nc(/N=c2/ssnc2Cl)c1	63.8*	-4.0	4.3	1	53.6*
CCCN1Cc2cccc(C(=O)Nc3ccc4c(c3)OCCO4)c2C1=O	10.8	-3.0	8.9	1.5	35.8*
O=C1c2ccccc2C(=O)N1CCSc1nnc(-c2ccco2)n1Cc1ccccc1	3.3	-2.0	14.1	1.2	36.7*
NC(=O)c1ccsc1NC(=O)c1nc(-c2ccccc2)n(-c2ccccc2)n1	72.6*	-6.0	13.6	1.6	10.8
CCOC(=O)CSc1nnc(CNc2ccc(Cl)cc2)n1-c1ccccc1	59.7*	4.0	2.0	1.4	49.8*
CC(C(=O)N1CCc2ccccc21)n1cccc1 (centres undefined)	-4.7	0.0	·	0.9	6.6
SMILES	PostGolgi yeast	Ecoli WT expand	tolC growth inh	PLAP act	PostGolgi ctrl
CCOc1c2ccc(C(=O)NCc3ccc4c(c3)OCO4)cc2nn1CCOC	-21.1	-2.0	·	1.1	6.2
Cc1sc(NC(=O)CSc2nnc(-c3ccc(F)cc3)o2)c(C#N)c1C	-2.5	-5.0	6.9	1.2	4.8
COc1cccc(-c2cc(C(F)(F)F)nc(N3CCC(C)CC3)n2)c1	0.6	-3.0	2.1	1	8.4
Cn1c(=O)n(CCCOc2ccc(Br)cc2)c2ccccc21	-0.7	-4.0	100.0*	1.2	38.5*
O=S(=O)(N1CCCCC1)n1c(Cc2ccccc2)nc2ccccc21	6.8	2.0	100.0*	1.2	37.0*
CCCCN(CC)c1nc(N)c(C#N)c(CC#N)c1C#N	19.9	7.0	·	1.4	14.7
Cc1ccc(C(=O)N2c3ccccc3N(Cc3ccccc3)C(=O)C2(C)C)cc1	6.2	-15.0	·	1	19.7
O=C(CCSc1ccccc1)Nc1nnc(-c2ccccc2)o1	4.7	0.0	39.4	1	-3.4
CC1=NN(C(N)=S)C(=O)C1N=Nc1c(C)cc(C)cc1C (centres undefined)	10.6	-2.0	·	1.6	32.1*
N#C/C(=C/c1ccc(OCc2ccccc2)cc1)C(=O)NC1CCCCC1	8.1	-7.0	·	0.9	1.4
O=C1c2ccccc2C(=O)N1CCCc1nc2ccccc2c(=O)n1-c1cccnc1	0.3	4.0	-10.5	1.4	19.6
O=C1c2[nH]nc(-c3ccccc3O)c2C(c2ccccc2F)N1Cc1ccco1 (centres undefined)	-3.1	6.0	100.0*	1.6	9.8
N#Cc1nc(COc2ccc(Cl)cc2)oc1NCc1ccc2c(c1)OCO2	-7.3	-7.0	23.2	0.8	17.5
O=C(CN1C(=O)COc2ccccc21)N(Cc1cccnc1)Cc1ccccc1F	-2.6	4.0	-13.5	0.9	-0.8
COCC(=O)/C=C1\Sc2ccccc2N1C	-0.9	6.0	-9.0	0.8	36.1*
CSc1nc2ccccc2n1CC(=O)Nc1cc(C(F)(F)F)ccc1N1CCOCC1	-6.6	5.0	·	1.6	-8.6
C=CCn1c(-c2ccc(C)cc2)nc2ccccc21	4.5	1.0	·	0.7	18.2
O=[N+]([O-])c1ccc(O)c(-c2nc(-c3ccccc3)c(-c3cccs3)[nH]2)c1	13.6	-1.0	·	1.3	44.7*
Cc1ccc(N(CC(=O)NCc2ccc(F)cc2)S(=O)(=O)c2cccs2)cc1	13.7	-9.0	·	1	3.5
CCOC(=O)c1ccc(NC(=O)C(C)NS(=O)(=O)c2ccc(OC)cc2)cc1 (centres undefined)	-5.3	4.0	-2.5	0.9	36.3*
CCOc1cc2c(cc1OCC)C(c1cc(OC)c(O)c(OC)c1)NCC2 (centres undefined)	·	·	-2.9	·	·
Cc1ccc2c(c1)c1c(n2CC(O)Cn2c(C)nc3ccccc32)C(=O)CCC1 (centres undefined)	4.7	0.0	37.6	1.6	12.1
COCCCN1C(=O)c2[nH]nc(-c3ccccc3O)c2C1c1ccc(Cl)cc1 (centres undefined)	-5.7	4.0	63.7*	1.4	14.0
CCOC(=O)C(C(C)=O)c1c(Br)c(O)c(O)c2c(C(=O)c3ccc(C)cc3)coc12 (centres undefined)	·	·	16.2	1.4	·
Cc1ccc(S(=O)(=O)n2nc(C)c(Br)c2C)c(C)c1C	-6.7	3.0	35.5	1	48.0*
SMILES	PostGolgi yeast	Ecoli WT expand	tolC growth inh	PLAP act	PostGolgi ctrl
CC1(C)CC2CC(C)(CN2C(=O)COC(=O)c2n[nH]c(=O)c3ccccc23)C1 (centres undefined)	1.8	4.0	5.7	1	13.1
Cc1occc1C(=O)NNC(=S)Nc1cccc([N+](=O)[O-])c1	-4.7	7.0	·	2*	0.1
COc1ccccc1CNc1cc(CSc2ccc(Cl)cc2)nc(C)n1	-4.5	-3.0	·	2*	26.3
C/C(N)=C(/C#N)C(=O)CSc1nnc(Nc2cccc(C)c2)s1	·	·	-1.0	·	·
CCOC(=O)C1CCCN(C(=S)Nc2ccc(C)cc2C)C1 (centres undefined)	4.3	-6.0	·	1.2	11.8
COc1ccccc1N1CCN(C(=O)COc2ccc(C)cc2Br)CC1	-0.6	-9.0	69.5*	1.3	34.8*
